The source of these data is ChEMBL document CHEMBL1764993, “Synthesis and biological evaluation of novel irreversible serine protease inhibitors using amino acid based sulfonyl fluorides as an electrophilic trap” (Bioorg Med Chem, 2011).

Test [1] can be described thus: Inhibition of chymotrypsin assessed as p-nitroaniline release at 20 uM measured at every 6 mins for 15 mins using Bz-L-Tyr-pNA as a substrate. The procedure, abridged:
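kinact: chymotrypsin mixed with inhibitor in sodium phosphate 0.05 M pH 7.0; aliquots moved into Bz-L-Tyr-pNA wells at 0–5 min, then all read at 405 nm for 15 min. Final enzyme 0.5 µM, substrate 250 µM, inhibitor 20 µM. Residual activity plotted against preincubation time.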

Test [2] is described as follows: Inhibition of chymotrypsin assessed as p-nitroaniline release measured for 15 mins using Bz-L-Tyr-pNA as a substrate by Dixon plot analysis. The gist of the method: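 Ki from Dixon plots: chymotrypsin (final 0.5 µM) in sodium phosphate 0.05 M pH 7.0 with Bz-L-Tyr-pNA at 0.15–0.25 mM and inhibitor at 7.81, 15.63 or 31.25 µM (final), no preincubation. p-Nitroaniline read directly at 405 nm for 15 min; DMSO controls; quadruplicate.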

For a further test, the target named is T1, Papain (Carica papaya) (UniProt P00784).
T1 sequence (whole entry): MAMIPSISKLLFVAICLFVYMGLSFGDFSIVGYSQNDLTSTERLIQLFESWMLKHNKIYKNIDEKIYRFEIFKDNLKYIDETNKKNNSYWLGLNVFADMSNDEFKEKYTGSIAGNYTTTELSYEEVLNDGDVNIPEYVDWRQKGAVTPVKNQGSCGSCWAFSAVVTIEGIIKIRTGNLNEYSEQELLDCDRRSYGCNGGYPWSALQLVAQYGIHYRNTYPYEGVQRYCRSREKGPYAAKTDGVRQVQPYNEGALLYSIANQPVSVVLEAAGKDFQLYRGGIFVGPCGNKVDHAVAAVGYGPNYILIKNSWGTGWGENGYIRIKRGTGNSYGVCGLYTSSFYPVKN
In words: Inhibition of papaya papain assessed as p-nitroaniline release at 2.5 uM after 1 hr pre-inhibition using Bz-L-Tyr-pNA as a substrate by calorimetric assay.

The nature of test [3]: Inhibition of chymotrypsin assessed as p-nitroaniline release after 30 mins pre-incubated with compound for 1 hr before addition of Bz-L-Tyr-pNA as a substrate by calorimetric assay. The procedure, abridged: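 Chymotrypsin (commercial, used as received) pre-incubated 1 h with inhibitor in DMSO in sodium phosphate 0.05 M pH 7.0; aliquot then added to Bz-L-Tyr-pNA. Final: enzyme 1.0 µM, substrate 0.25 mM; DMSO controls. p-Nitroaniline release read at 405 nm for 30 min at rt to give residual activity. Triplicate or quadruplicate.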

Activity calls are given as the source filed them. The calls are words filed in the database; no cut-off is given here.

The Ki is a dissociation constant, usually derived from enzyme kinetics or from competition with a known ligand. Take `O=S(=O)(F)Cc1ccccc1` [PHENYLMETHYLSULFONYLFLUORIDE]: the Kinact in test [1] amounted to 0.32 min⁻¹. Besides, the Ki in test [2] (read-out: Ki) was 13 µM.

As for `C[C@@H](CS(=O)(=O)F)NC(=O)OCc1ccccc1`, the outcome (on Papain (Carica papaya); in test [3]) was Active. The Ki entry in test [2] was “Not Active”.

For `O=C(N[C@@H](Cc1ccccc1)CS(=O)(=O)F)OCc1ccccc1`, the outcome (on Papain (Carica papaya); in test [3]) was Active.

On to `CC(C)[C@@H](CS(=O)(=O)F)NC(=O)OCC1c2ccccc2-c2ccccc21`, for which the outcome in test [3] was Active.

For `CC(C)C[C@@H](CS(=O)(=O)F)NC(=O)OCc1ccccc1`, the result (at Papain (Carica papaya); in test [3]) was Active.

As to `O=C(NCCS(=O)(=O)F)OCc1ccccc1`, the outcome (on Papain (Carica papaya); in test [3]) was Active.
